Assay results from different studies.
Each line is one published result; the experiments were not run side by side.
Target: Tyrosine-protein kinase Srms (SRMS, Homo sapiens, UniProt Q9H3Y6)

| SMILES | assay | conditions | endpoint | value |
| --- | --- | --- | --- | --- |
| O=C(Nc1cnn(-c2csc(C(=O)NC3COC3)c2)c1)Nc1c(F)cccc1Cl | enzyme activity, inhibitor | 5 µM | remaining activity | 105% |
| C[C@H](c1ccnc(Nc2nc3ccc(-c4cc(N(C)C)ncn4)cc3[nH]2)c1)N1CCN(C(=O)CC(F)(F)F)CC1 | cell-free assay, competition with immobilised ligand | 0.1 µM | remaining binding | 97% |
| CNC(=O)c1cc2c(Oc3ccc(NC(=O)C4(C(=O)Nc5ccc(F)cc5)CC4)cc3)ccnc2cc1OC | enzyme activity, inhibitor, radiometric | 1 µM | inhibition | 97% |
| Cc1ccc(C(=O)NCc2ccsc2)cc1C#Cc1cn(C(C)C)c2ncnc(N)c12 | enzyme activity, inhibitor | 1 µM | activity vs control | 31% |
| O=C1Nc2ccc(Cl)cc2C1=Cc1cc(Cl)c(O)c(Cl)c1 | cell-free assay | 0.5 µM | remaining signal | 86.3% |
| O=C(Nc1ccc(Oc2ccc(F)cc2)cc1)N1CCc2ncccc2[C@H]1c1ccc(F)cc1 | cell-free assay, competition with immobilised ligand | 1 µM | remaining binding | 94% |
| C[S+]([O-])c1ccc(-c2nc(-c3ccncc3)c(-c3ccc(F)cc3)[nH]2)cc1 (stereo not drawn) | cell-free assay | 0.5 µM | remaining signal | 102% |
| COc1cc2ncnc(Nc3ccc(Oc4ccccc4)cc3C)c2cc1OC | enzyme activity, inhibitor | 1 µM | inhibition | 84% |
| CC/C(=N\NC(=O)NCc1cccc(O)c1)c1ccc(O)c(C)c1O | enzyme activity, inhibitor | 0.1 µM | inhibition | 1.1% |
| CNCc1ccccc1-c1csc([C@H](C)Nc2nc(C)nc3cc(OC)c(OC)cc23)c1 | cell-free assay, competition with immobilised ligand | 1 µM | remaining binding | 88% |
| CC(C)(C)c1nc2c(s1)c1nc(N)ncc1c1ccc(NS(=O)(=O)c3c(F)cccc3F)c(F)c12 | enzyme activity, inhibitor, radiometric | 1 µM | remaining activity | 70% |
| Cc1sc(C(=O)NC2COC2)cc1-n1cc(NC(=O)Nc2c(F)cccc2Cl)cn1 | enzyme activity, inhibitor | 10 µM | remaining activity | 104% |
